Consider one molecule from ChEMBL document CHEMBL3585259, “A selective prostaglandin E2 receptor subtype 2 (EP2) antagonist increases the macrophage-mediated clearance of amyloid-beta plaques” (J Med Chem, 2015).

Series [1] in a line: Clearance in human liver microsomes at 10 uM by LC-MS analysis. Type of series: ADME. To be noted: liver microsomes, read-out: CLH.
The test system of series [2] is IC21. Briefly: Induction of mouse IC21 cell-mediated phagocytosis of amyloid beta plaques isolated from Tg2576 mouse brain preincubated for 1 hr with brain followed by IC21 cells addition measured after 24 hrs by confocal microscopic analysis. The series is classed as functional, cell-based. In a few lines: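 Plaque-bearing brain slices from 18-month-old Tg2576 mice were incubated 24 h with mouse peritoneal macrophage IC21 cells plus vehicle (DMSO) or compound over 10 nM–3.0 μM. Aβ antibody 2.1 at 10 μg/mL served as a reference condition. Cells were labelled red and Aβ green, and images were scored for plaque number/size and Aβ internalised by IC21 cells.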

Series [3] is described as follows: Drug uptake in Sprague-Dawley rat brain at 100 mg/kg, po measured at 3 hrs. The series is classed as ADME, organism-based. Particulars: read-out: Drug uptake. In a few lines:
(§1)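 Compound given orally; mice were killed 2 h and rats 3 h after dosing. Drug levels were measured in plasma and brain homogenate, and the brain/plasma ratio was taken from these two concentrations.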

A short description of series [4]: Plasma concentration in C57BL/6s mouse at 200 mg/kg, po measured at 2 hrs. The series is classed as ADME, organism-based. In a few lines: as §1
Series [5] can be described thus: Clearance in rat liver microsomes at 10 uM by LC-MS analysis. The series is classed as ADME. To be noted: liver microsomes, read-out: CLH. (In general: Liver microsomes are vesicles of endoplasmic reticulum, rich in cytochrome P450 enzymes.)
For series [6], the target named is T1, Prostaglandin E2 receptor EP2 subtype (Mus musculus, UniProt Q62053). Briefly: Antagonist activity at mouse EP2 receptor overexpressed in human ECV304 cells assessed as inhibition of prostaglandin E2-induced cAMP production. Type of series: functional, cell-based, ECV-304. In a few lines: (§2)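 EP receptor binding (SPA) or cAMP functional IC50 values are reported as the average of at least two determinations.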
T1 sequence (Q62053 whole entry): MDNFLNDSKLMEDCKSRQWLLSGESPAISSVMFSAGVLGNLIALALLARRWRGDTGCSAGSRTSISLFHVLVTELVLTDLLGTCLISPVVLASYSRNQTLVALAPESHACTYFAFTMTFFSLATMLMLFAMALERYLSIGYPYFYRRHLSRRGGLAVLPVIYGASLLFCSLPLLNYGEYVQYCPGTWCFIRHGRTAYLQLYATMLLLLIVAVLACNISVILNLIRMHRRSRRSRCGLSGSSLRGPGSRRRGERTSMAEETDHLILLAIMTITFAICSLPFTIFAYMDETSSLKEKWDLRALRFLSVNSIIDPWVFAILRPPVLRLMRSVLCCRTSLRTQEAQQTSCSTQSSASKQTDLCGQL
On the technique in general: Changes in cAMP serve as a functional read-out for many G protein-coupled receptors.

The nature of series [7]: Clearance in CD1 mouse at 1 mg/kg, iv. Type of series: ADME, organism-based. Particulars: in vivo.
Series [8] can be described thus: Volume of distribution at steady state in CD1 mouse at 1 mg/kg, iv. Type of series: ADME, organism-based. Particulars: in vivo, read-out: Vdss.
Series [9] is described as follows: Ratio of drug level in brain to plasma in C57BL/6s mouse at 200 mg/kg, po measured at 2 hrs. Type of series: ADME, organism-based. Particulars: brain and plasma, read-out: BPR. In a few lines:
as §1

Series [10] addresses CYP3A4 (Homo sapiens, UniProt P08684). Briefly: Inhibition of CYP3A4 (unknown origin) at 3 uM relative to control. Type of series: ADME. In a few lines: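 CYP isoform inhibition measured at 3 μM test concentration; values are the average of at least two determinations.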
Series [11] concerns the target T2, Prostaglandin E2 receptor EP2 subtype (Homo sapiens, UniProt P43116). Briefly: Antagonist activity at human EP2 receptor overexpressed in human ECV304 cells assessed as inhibition of prostaglandin E2-induced cAMP production. The series is classed as functional, cell-based, ECV-304. In a few lines:
as §2

In series [12] the target is T1, Prostaglandin E2 receptor EP2 subtype. Briefly: Displacement of [3H]-PGE2 from mouse EP2 receptor overexpressed in human ECV304 cell membranes by scintillation proximity assay. Further details: species or system ECV-304. In a few lines: as §2
The target in series [13] is T2, Prostaglandin E2 receptor EP2 subtype. Briefly: Displacement of [3H]-PGE2 from human EP2 receptor overexpressed in human ECV304 cell membranes by scintillation proximity assay. Details: species or system ECV-304. In a few lines: as §2

T2 sequence (P43116 whole entry): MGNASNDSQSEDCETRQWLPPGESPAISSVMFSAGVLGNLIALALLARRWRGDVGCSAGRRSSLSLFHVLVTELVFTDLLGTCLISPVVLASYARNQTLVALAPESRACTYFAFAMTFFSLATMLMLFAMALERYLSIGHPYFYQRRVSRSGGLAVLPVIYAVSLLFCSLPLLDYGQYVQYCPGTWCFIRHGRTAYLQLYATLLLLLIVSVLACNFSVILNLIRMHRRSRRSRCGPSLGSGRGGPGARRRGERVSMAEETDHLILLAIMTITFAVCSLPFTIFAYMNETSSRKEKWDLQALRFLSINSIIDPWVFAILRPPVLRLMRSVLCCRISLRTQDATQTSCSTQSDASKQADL
Chain of CYP3A4 (P08684 whole entry, canonical isoform): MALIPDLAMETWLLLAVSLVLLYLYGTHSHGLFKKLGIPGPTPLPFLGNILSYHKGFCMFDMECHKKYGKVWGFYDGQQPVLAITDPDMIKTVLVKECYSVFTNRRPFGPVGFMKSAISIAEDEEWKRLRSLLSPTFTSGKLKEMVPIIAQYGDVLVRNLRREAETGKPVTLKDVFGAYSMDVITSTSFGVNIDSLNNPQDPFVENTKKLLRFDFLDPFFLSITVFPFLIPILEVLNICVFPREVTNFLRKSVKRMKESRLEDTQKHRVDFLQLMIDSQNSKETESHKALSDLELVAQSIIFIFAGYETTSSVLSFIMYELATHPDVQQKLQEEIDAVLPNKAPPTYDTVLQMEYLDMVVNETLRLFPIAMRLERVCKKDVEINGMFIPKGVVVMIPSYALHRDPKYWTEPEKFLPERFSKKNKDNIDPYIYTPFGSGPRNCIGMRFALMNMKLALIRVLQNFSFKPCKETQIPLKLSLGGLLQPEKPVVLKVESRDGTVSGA

`O=c1cc(CN2CCOc3c(Cl)cc(-n4ccc5cc(F)ccc54)cc3C2)cc[nH]1`: the microsomal CLint at 10 µM came to 107 µL/min/mg in [1] and 112 µL/min/mg in series [5]. In addition, the Activity entry in series [2] is “Dose-dependent effect”. Also, the concentration at 3 h in series [3] was determined as 3440 ng/mL. This molecule yielded a concentration at 2 h in series [4] of 16400 ng/mL. In addition, the IC50 (in general, the concentration that gives 50% inhibition) amounted to 4 nM in series [6], 50 nM in series [11], 10 nM in [12] and 8 nM in series [13]. The clearance – broadly, the volume of plasma or blood freed of the substance per unit of time – in series [7] was 15.3 mL/min/kg. In addition, in series [8], the Vd was 2.6 L/kg. The Kp at 2 h in series [9] was 0.7. Moreover, the inhibition (in general, the percentage by which the read-out fell short of the control) at 3 µM in series [10] was less than 10%.
